Consider four molecules from article PMC4372064 (ACS Chemical Neuroscience, 2014).

For series [1], the system named is Na+ currents in CAD cells. The settings on record: 100 μM; cited from earlier work.
The test system of series [2] is mice (formalin pain model). The settings on record: 8 mg/kg; cited from earlier work.
The subject of series [3] is rats (tibial-nerve injury model). As to the kind of experiment: Tibial-nerve injury. Format: in vivo, rat.
In series [4] the test system is rat (MES seizure model). The settings on record: po, (95% CI), cited from earlier work.
Series [5] deals with voltage-gated sodium channels in rat embryonic cortical neurons. Description: Whole-cell patch clamp, inactivation protocol, rat embryonic cortical neurons. It is filed as cell-based. Conditions: 10 μM.
The subject of series [6] is mice (6 Hz psychomotor seizure model). Conditions: ip, 32 mA, [time of peak effect, h], (95% CI); cited from earlier work.
In series [7] the test system is voltage-gated sodium channels in rat embryonic cortical neurons. It is filed as cell-based. Conditions: 10 μM.
Series [8] concerns rat (behavioral toxicity). Conditions: po, h]; cited from earlier work.
For series [9], the system named is voltage-gated sodium channels in rat embryonic cortical neurons. Description: Whole-cell patch clamp, steady-state activation, rat embryonic cortical neurons. It is filed as cell-based. Conditions: 10 μM.
The target in series [10] is T1, sodium channels in CAD cells (Mus musculus, UniProt Q62205). Conditions: cited from earlier work.
T1 sequence (Q62205 whole entry): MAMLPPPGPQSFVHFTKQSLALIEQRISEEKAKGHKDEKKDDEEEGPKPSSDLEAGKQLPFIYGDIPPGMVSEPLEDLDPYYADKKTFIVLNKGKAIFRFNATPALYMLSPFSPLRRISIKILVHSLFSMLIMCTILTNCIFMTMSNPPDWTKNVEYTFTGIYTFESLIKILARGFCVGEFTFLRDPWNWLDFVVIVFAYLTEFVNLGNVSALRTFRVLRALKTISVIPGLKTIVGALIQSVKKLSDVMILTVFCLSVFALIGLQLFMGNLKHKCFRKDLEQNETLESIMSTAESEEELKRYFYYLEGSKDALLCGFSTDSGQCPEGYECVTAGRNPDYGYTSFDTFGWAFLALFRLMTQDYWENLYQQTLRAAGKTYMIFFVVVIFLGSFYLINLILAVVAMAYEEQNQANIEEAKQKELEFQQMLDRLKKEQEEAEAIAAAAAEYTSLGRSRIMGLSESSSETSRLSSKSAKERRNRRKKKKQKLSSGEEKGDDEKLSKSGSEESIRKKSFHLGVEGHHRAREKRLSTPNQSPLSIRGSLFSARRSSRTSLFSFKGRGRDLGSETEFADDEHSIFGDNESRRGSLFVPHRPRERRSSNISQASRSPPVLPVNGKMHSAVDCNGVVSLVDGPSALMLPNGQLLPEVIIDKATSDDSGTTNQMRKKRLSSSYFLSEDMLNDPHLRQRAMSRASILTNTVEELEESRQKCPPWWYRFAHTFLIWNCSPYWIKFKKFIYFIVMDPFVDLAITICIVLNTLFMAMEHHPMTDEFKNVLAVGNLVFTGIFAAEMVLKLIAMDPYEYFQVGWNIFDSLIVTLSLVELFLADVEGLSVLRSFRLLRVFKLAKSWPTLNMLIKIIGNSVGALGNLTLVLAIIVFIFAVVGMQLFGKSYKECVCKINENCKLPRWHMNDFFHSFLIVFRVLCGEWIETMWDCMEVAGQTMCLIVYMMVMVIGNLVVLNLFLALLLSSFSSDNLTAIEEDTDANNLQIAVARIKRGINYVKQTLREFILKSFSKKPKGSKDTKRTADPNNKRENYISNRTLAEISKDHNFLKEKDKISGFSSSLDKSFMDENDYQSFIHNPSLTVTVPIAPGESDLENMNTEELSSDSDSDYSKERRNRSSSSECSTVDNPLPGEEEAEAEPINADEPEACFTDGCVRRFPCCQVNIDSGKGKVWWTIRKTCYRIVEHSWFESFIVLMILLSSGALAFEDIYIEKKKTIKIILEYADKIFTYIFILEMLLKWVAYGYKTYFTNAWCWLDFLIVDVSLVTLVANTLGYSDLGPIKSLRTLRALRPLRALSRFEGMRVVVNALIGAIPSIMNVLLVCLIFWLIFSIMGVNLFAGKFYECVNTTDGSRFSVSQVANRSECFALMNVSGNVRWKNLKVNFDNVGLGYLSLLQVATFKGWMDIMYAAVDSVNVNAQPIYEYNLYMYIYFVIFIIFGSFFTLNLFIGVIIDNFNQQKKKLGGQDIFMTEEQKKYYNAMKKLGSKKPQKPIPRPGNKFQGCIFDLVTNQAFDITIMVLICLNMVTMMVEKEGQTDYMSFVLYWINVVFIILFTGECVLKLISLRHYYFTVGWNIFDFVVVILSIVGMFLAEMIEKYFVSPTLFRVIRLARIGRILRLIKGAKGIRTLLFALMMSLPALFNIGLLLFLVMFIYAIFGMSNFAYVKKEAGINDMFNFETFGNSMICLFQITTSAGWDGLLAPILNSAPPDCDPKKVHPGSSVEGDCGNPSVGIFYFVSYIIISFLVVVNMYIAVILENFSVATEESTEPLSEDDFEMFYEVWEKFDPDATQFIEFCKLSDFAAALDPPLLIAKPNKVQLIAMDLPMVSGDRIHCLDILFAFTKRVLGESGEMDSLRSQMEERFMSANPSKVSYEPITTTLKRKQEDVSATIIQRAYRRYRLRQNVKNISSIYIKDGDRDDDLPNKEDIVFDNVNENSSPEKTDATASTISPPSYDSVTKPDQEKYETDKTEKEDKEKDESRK
Series [11] deals with T1, sodium channels in CAD cells. As to the kind of experiment: Whole-cell patch clamp, steady-state fast inactivation, CAD cells. It is filed as cell-based. The method in brief:
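CAD cells were recorded by whole-cell clamp at room temperature, with 3 s between pulses. Steady-state fast inactivation was induced by a previously described protocol. Test compound was applied at 10 μM (10–200 μM for one compound) versus 0.1% DMSO control. Each recording was fitted to a Boltzmann function to give V1/2 and slope k, which were averaged (mean ±SEM). Cells numbered 3–7 per condition, compared by Student's t test or one-way ANOVA.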
A general note: The patch-clamp technique gives a direct electrical read-out from membranes.

Series [12] has as its system scMet seizure model. The settings on record: cited from earlier work.
In series [13] the test system is Na+ currents in CAD cells. Description: Whole-cell patch clamp, frequency. It is filed as cell-based, mouse. The settings on record: 100 μM. The method in brief:
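Whole-cell voltage clamp was done at room temperature on CAD cells (Ham's F12/DMEM, 10% FBS, 1% pen/strep, 37 °C, 5% CO2, passaged 1:5 every 3–5 days). Criteria were access resistance <3 MΩ and −P/4 leak subtraction. Cells were held at −80 mV and given 20 ms pulses to −10 mV at 10 Hz. Peak currents were compared with the first pulse against 0.1% DMSO control, with test compound at 10 or 100 μM.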

Series [14] deals with mice (MES seizure model). The settings on record: ip, (95% CI), cited from earlier work.

The structures appear in SMILES notation. Entries after “also recorded” stand apart in the source; their conditions may differ. Where two headings read alike, the source gives them in different places. A value given as a limit tells only on which side of the number the result lay.

For the molecule `COC[C@@H](NC(C)=O)C(=O)NCc1ccccc1` [(R)-2, (R)-N-benzyl 2-N-acetamido-3-methoxypropionamide], the “reduction of Na+ currents, frequency (use)-dependence” value in series [1] is listed as roughly 8.8%. Also, the “activity in the second (inflammation) phase of the formalin model” value in series [2] is reported as “effective”. Also, in series [3] (TNI day 14, 10 mg/kg ip, 1 h after administration), the “reversal of tactile hypersensitivity (% of preinjury values)” value is recorded as roughly 72%. Moreover, the “MES, ED50” value in series [4] ([time of peak effect, h]) is recorded as 3.9 mg/kg. Besides, the “effect on sodium channel inactivation (in words)” value in series [5] is recorded as “neither parent compound affected inactivation”. Moreover, in series [6], the “6 Hz ED50” value is 10 mg/kg. For the same molecule, the “effect on steady-state fast inactivation (in words)” value in [7] is reported as “neither (R)-2 nor (S)-3 affected fast inactivation”. In addition, the “Tox, TD50 (behavioral toxicity)” value in series [8] is >500 [0.5] mg/kg. Further, the “effect on steady-state activation of VGSCs (in words)” value in [9] is “neither 10 μM (R)-2 nor 10 μM (S)-3 affected the steady-state activation”. For the same molecule, in [10], the “effect on sodium channel fast inactivation” value was “did not”.
With `C[C@H](NCc1ccc(OCc2cccc(F)c2)cc1)C(N)=O` [(S)-3, (S)-2-(4′-((3″-fluoro)benzyloxy)benzyl)aminopropionamide], in [11], the “effect on VGSC fast inactivation” value is recorded as “promoted fast inactivation of VGSCs”. The “hyperpolarizing shift in V1/2 of fast inactivation vs control (maximum)” value in [11] (200 μM) is listed as roughly 21.6 mV. Also, the “scMet ED50” value in [12] is on record as 27 mg/kg. The “inhibition of Na+ current, frequency (use)-dependence” value in series [13] is given as roughly 13%. Moreover, in series [3] (TNI day 14, single ip administration, 10 mg/kg), the “effect on mechanical/tactile hypersensitivity (in words)” value is listed as “no effect; also recorded: without effect”. The “MES, ED50” value in series [4] is on record as 12 (10–14) mg/kg; in series [14], 4.1 (3.0–5.5) mg/kg. For the same molecule, the “effect on sodium channel inactivation (in words)” value in series [5] is “neither parent compound affected inactivation”. For the same molecule, the “effect on steady-state fast inactivation (in words)” value in series [7] is reported as “neither (R)-2 nor (S)-3 affected fast inactivation”. Besides, the “effect on steady-state activation of VGSCs (in words)” value in series [9] is recorded as “neither 10 μM (R)-2 nor 10 μM (S)-3 affected the steady-state activation”.
As to `NC(=O)N1c2ccccc2C=Cc2ccccc21` [carbamazepine], the “effect on tactile hypersensitivity (in words)” value in [3] (TNI, 65 mg/kg, ip) is on record as “ineffective”.
As to `O=C1NC(=O)C(c2ccccc2)(c2ccccc2)N1` [phenytoin], the “MES, ED50” value in [4] ([time of peak effect, h]) is 30 mg/kg; in series [14] ([time of peak effect, h]), 9.5 mg/kg.
